{"source": "ChEMBL document CHEMBL1687733", "about": "“Topoisomerase I gene mutations at F270 in the large subunit and N184 in the small subunit contribute to the resistance mechanism of the unicellular parasite Leishmania donovani towards 3,3'-diindolylmethane” (Antimicrob Agents Chemother, 2009)", "key": {"Leishmania donovani [1]": {"tested_on": "Leishmania donovani", "test": "Antimicrobial activity against wild type Leishmania donovani AG83 transfected with drug-resistant Leishmania donovani LdDR50 topoisomerase 1 F270L, N184S mutant in large subunit assessed as inhibition of parasite growth at 20 uM after 24 hrs by MTT assay", "assay_type": "functional", "settings": "AG83, 24 h", "outline": "(§1)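 WT promastigotes transfected by electroporation with mutant large-subunit (pXG-HYG, hygromycin selection) and/or small-subunit (pXG-GFP2+, G418 selection) topoisomerase I genes. Grown with DIM 1–20 μM for 24 h; MTT read-out, growth as % of optical density of untreated WT parasites.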"}, "Leishmania donovani [2]": {"tested_on": "Leishmania donovani", "test": "Drug uptake in wild type Leishmania donovani AG83 at 20 uM after 30 mins by spectrophotometric analysis", "assay_type": "ADME, organism-based", "settings": "in vivo, 0.5 h", "outline": "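Log-phase promastigotes at 3 × 10^7 cells/ml with 20 μM DIM at 22°C; aliquots at 1, 5, 10, 20 and 30 min washed three times in ice-cold PBS pH 7.4 with 0.01 N HCl, sonicated. Cell-associated DIM quantified by equilibrium dialysis and absorbance at 280 nm; three experiments in duplicate.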"}, "Leishmania donovani [3]": {"tested_on": "Leishmania donovani", "test": "Antimicrobial activity against wild type Leishmania donovani AG83 transfected with drug-resistant Leishmania donovani LdDR50 topoisomerase 1 K430N mutant in large subunit and wild type small subunit assessed as inhibition of parasite growth at 20 uM after 24 hrs by MTT assay", "assay_type": "functional", "settings": "AG83, 24 h", "outline": "as §1"}, "Leishmania donovani [4]": {"tested_on": "Leishmania donovani", "test": "Inhibition of recombinant wild type Leishmania donovani AG83 topoisomerase 1b-mediated relaxation of supercoiled pBluescript SK(+) DNA at 10 uM after 30 mins using ethidium bromide staining", "outline": "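Recombinant L and S subunits (E. coli, Ni-NTA then phosphocellulose) were reconstituted at a 1:1 molar ratio and dialysed 12 h at 4°C in 50 mM K-phosphate pH 7.5. Enzyme (30 fmol) acted on 90 fmol supercoiled pBS SK(+) for 30 min at 37°C, with DIM or 4% DMSO. Products ran on 1% agarose with ethidium bromide (0.5 μg/ml), and the supercoiled band was quantified.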"}, "[5]": {"tested_on": "T1, Leishmania donovani [K430N]", "T1 sequence (whole entry)": "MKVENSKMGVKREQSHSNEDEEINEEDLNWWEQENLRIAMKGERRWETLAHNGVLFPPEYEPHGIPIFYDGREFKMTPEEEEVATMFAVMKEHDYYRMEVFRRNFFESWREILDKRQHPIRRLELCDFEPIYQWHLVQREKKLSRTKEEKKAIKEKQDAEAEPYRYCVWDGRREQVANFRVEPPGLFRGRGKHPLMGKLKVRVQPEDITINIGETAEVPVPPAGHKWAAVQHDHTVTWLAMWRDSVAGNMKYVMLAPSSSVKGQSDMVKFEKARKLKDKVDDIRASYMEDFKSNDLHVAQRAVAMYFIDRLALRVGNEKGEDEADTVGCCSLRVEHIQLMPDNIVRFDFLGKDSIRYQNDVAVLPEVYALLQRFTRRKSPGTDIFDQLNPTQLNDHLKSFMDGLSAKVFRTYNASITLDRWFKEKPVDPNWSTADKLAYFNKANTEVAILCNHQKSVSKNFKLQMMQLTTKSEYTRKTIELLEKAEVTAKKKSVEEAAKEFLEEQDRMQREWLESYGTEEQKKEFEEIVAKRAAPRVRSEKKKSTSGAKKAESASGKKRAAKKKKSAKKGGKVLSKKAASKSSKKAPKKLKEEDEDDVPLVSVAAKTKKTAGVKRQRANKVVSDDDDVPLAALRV", "test": "Inhibition of recombinant drug-resistant Leishmania donovani LdDR50 topoisomerase 1b wild type small subunit and large subunit K430N mutant-mediated relaxation of supercoiled pBluescript SK(+) DNA at up to 50 uM after 30 mins using ethidium bromide staining", "outline": "(§2)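 Reconstituted recombinant enzyme (30 fmol) with 90 fmol supercoiled pBluescript SK(+) DNA (3:1 DNA:enzyme), 30 min at 37°C with DIM (1–50 μM for fully mutant enzyme; 10 μM for single-site mutants); 4% DMSO vehicle control. Products on 1% agarose, ethidium bromide (0.5 μg/ml) stained; supercoiled monomer band quantified.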"}, "[6]": {"tested_on": "T2, Leishmania donovani [N184S]", "T2 sequence (whole entry)": "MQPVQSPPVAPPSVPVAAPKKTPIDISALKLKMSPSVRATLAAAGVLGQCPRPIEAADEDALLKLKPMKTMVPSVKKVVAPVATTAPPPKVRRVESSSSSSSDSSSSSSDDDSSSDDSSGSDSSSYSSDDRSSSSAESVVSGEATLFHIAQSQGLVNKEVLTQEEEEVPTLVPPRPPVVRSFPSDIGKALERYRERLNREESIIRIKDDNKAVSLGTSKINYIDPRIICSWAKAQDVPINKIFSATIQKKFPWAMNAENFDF", "test": "Inhibition of recombinant drug-resistant Leishmania donovani LdDR50 topoisomerase 1b wild type large subunit and small subunit N184S mutant-mediated relaxation of supercoiled pBluescript SK(+) DNA at up to 50 uM after 30 mins using ethidium bromide staining", "outline": "as §2"}, "[7]": {"tested_on": "T3, DNA topoisomerase type IB small subunit (Leishmania donovani (strain BPK282A1)), E9B7X3 [N184S]", "T3 sequence (whole entry)": "T2 sequence (whole entry)", "test": "Effect on recombinant drug-resistant Leishmania donovani LdDR50 topoisomerase 1b small subunit N184S mutant-mediated cleavage of 25-mer duplex oligonucleotide at 5 uM after 30 mins by PAGE analysis", "outline": "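5′-32P-labelled 25-mer duplex (10 nM) incubated with reconstituted mutant enzyme (0.2 μM, 20-fold molar excess) and DIM 5–20 μM for 30 min (Methods 37°C; legend 23°C). Stopped with SDS, trypsin-treated, resolved on 12% denaturing polyacrylamide-urea gel; cleaved 12-mer detected by autoradiography.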"}, "[8]": {"test": "Binding affinity to recombinant wild type Leishmania donovani AG83 topoisomerase 1b after 24 hrs by equilibrium dialysis method"}, "Leishmania donovani [9]": {"tested_on": "Leishmania donovani", "test": "Ratio of KD for drug-resistant Leishmania donovani LdDR50 topoisomerase 1b to KD for wild type Leishmania donovani AG83 topoisomerase 1b"}, "DNA topoisomerase I": {"biological_target": "DNA topoisomerase I (Leishmania donovani (strain BPK282A1), UniProt E9BRC0, F270L)", "test": "Binding affinity to recombinant drug-resistant Leishmania donovani LdDR50 topoisomerase 1b large subunit F270L mutant after 24 hrs by equilibrium dialysis method", "outline": "(§3)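 Recombinant His-tagged subunits expressed in E. coli BL21(DE3) pLysS, purified on Ni-NTA then phosphocellulose, reconstituted 1:1. Enzyme 200 μM with DIM 1–20 μM in 20 mM Tris-HCl pH 7.5, 50 mM NaCl, 10 mM MgCl2 for 30 min at 37°C, then dialysed (12–14 kDa cutoff) 24 h at 25°C. Free DIM measured by absorbance (ε 6.6 × 10^4 M−1); KD from saturation plot.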"}, "[10]": {"biological_target": "DNA topoisomerase type IB small subunit (Leishmania donovani (strain BPK282A1), UniProt E9B7X3, N184S)", "test": "Binding affinity to recombinant drug-resistant Leishmania donovani LdDR50 topoisomerase 1b small subunit N184S mutant after 24 hrs by equilibrium dialysis method", "outline": "as §3"}}, "note": "Calls of active or inactive are those of the source.", "data": [{"smiles": "c1ccc2c(Cc3c[nH]c4ccccc34)c[nH]c2c1", "note": "[ARUNDINE]", "values": [{"measurement": "inhibition at 20 µM", "setting": "Leishmania donovani [1]", "value": 31, "unit": "%"}, {"measurement": "Drug uptake", "setting": "Leishmania donovani [2]", "value": "Active"}, {"measurement": "inhibition at 20 µM", "setting": "Leishmania donovani [3]", "value": 94, "unit": "%"}, {"measurement": "inhibition", "setting": "Leishmania donovani [4]", "value": "Active"}, {"measurement": "inhibition", "setting": "[5]", "value": "Active"}, {"measurement": "inhibition", "setting": "[6]", "value": "Active"}, {"measurement": "Activity", "setting": "[7]", "value": "inactive"}, {"measurement": "Kd", "setting": "[8]", "value": 0.0097, "unit": "µM"}, {"measurement": "Ratio", "setting": "Leishmania donovani [9]", "value": 25000}, {"measurement": "Kd", "setting": "DNA topoisomerase I", "value": 530, "unit": "µM"}, {"measurement": "Kd", "setting": "[10]", "value": 380, "unit": "µM"}]}]}
